Published values pooled from the literature.
Oprd1: Delta-type opioid receptor (Oprd1, Rattus norvegicus, UniProt P33533)
HTR7: 5-hydroxytryptamine receptor 7 (HTR7, Homo sapiens, UniProt P34969)
CTSB: Cathepsin B (CTSB, Homo sapiens, UniProt P07858)

| SMILES | target | test | setting | measurement | value |
| --- | --- | --- | --- | --- | --- |
| N=C(N)NCCC[C@@H]1NC(=O)[C@H](Cc2ccc(O)cc2)NC(=O)[C@@H](CCCCN)NC(=O)[C@@H](Cc2ccccc2)NC1=O | Oprd1 | ligand displacement, radioligand | cell membranes | Ki | > 10000 nM |
| CC[C@H](C)[C@H](NC(=O)[C@H](CCCNC(=N)N)NC(=O)[C@H](CC(C)C)NC(=O)[C@@H](N)Cc1ccccc1)C(=O)N[C@@H](CCCNC(=N)N)C(=O)N1CCC[C@H]1C(=O)N[C@@H](CCCCN)C(=O)O | HTR7 | cell-free assay, radioligand | – | Ki | > 10000 nM |
| C[C@H](N)Cn1ncc2ccc3c(c21)CCCO3 | HTR7 | ligand displacement, radioligand | – | Ki | 1160 nM |
| COc1cc2oc(-c3ccc(O)c(O)c3)cc(=O)c2c(O)c1O | Genome polyprotein, protease (ZIKV, UniProt A0A024B7W1) | enzyme activity, inhibitor | – | Ki | 4500 nM |
| CC(C)C[C@H]1C(=O)N2CCC[C@H]2[C@]2(O)O[C@](NC(=O)[C@@H]3C=C4c5cccc6[nH]c(Br)c(c56)C[C@H]4N(C)C3)(C(C)C)C(=O)N12 | HTR7 | ligand displacement, radioligand | cell membranes | Ki | 143 nM |
| Cc1cc(O)cc(C)c1C[C@H](C)C(=O)N[C@@H]1C/C=C/CC[C@@H](C(N)=O)NC(=O)[C@H](Cc2ccccc2)NC(=O)[C@H](Cc2ccccc2)NC1=O | Oprd1 | ligand displacement, radioligand | cell membranes | Ki | 35.3 nM |
| COC1=C(N)C(=O)c2nc(-c3nc(C(=O)O)c(C)c(-c4ccc(OC)c(OC)c4O)c3N)ccc2C1=O | Sentrin-specific protease 1 (SENP1, Homo sapiens, UniProt Q9P0U3) | enzyme activity, inhibitor, fluorescence | – | Ki | 138 nM |
| Cc1cc(O)cc(C)c1C[C@H](N)C(=O)N1CCc2ccc(Cc3ccc(N)cc3)cc2C1 | Oprd1 | ligand displacement, radioligand | cell membranes | Ki | 3.1 nM |
| CC(C)C[C@H](NC(=O)[C@H](CCCCN)NC(=O)[C@@H]1CCCN1C(=O)[C@@H](N)CCCNC(=N)N)C(=O)N[C@@H](CCCCN)C(=O)O | HTR7 | cell-free assay, radioligand | – | Ki | > 10000 nM |
| Cc1cc(O)cc(C)c1C[C@H](N)C(=O)N[C@H](CCCNC(=N)N)C(=O)N[C@@H](Cc1c[nH]c2ccccc12)C(=O)N[C@@H](CCCCN)C(N)=O | Oprd1 | ligand displacement, radioligand | cell membranes | Ki | 186 nM |
| Cc1cc(O)cc(C)c1C[C@H](N)C(=O)N[C@@H]1CCN(C(=O)c2ccccc2)c2ccc(Cc3cnc4ccccc4c3)cc21 | Oprd1 | GTPγS binding, antagonist | cell membranes | Kb | 8 nM |
| Cc1ccccc1Cc1ccc2c(c1)CN(C(=O)[C@@H](N)Cc1c(C)cc(O)cc1C)CC2 | Oprd1 | ligand displacement, radioligand | cell membranes | Ki | 5.8 nM |
| CCCCCCCCCCCCCCCCOC[C@H](COP(=O)([O-])OCC[N+](C)(C)C)OC(C)=O | Platelet-activating factor receptor (PTAFR, Homo sapiens, UniProt P25105) | ligand displacement, radioligand | – | IC50 | 0.25 nM |
| OC(c1ccc(F)cc1)C(F)(F)CCN1CCC(O)(c2ccc(Cl)cc2)CC1 (racemic) | HTR7 | cell-free assay, radioligand | – | Ki | 2710 nM |
| CN(C(=O)[C@H](Cc1ccccc1)NC(=O)[C@@H](NC(=O)OCc1ccccc1)C(C)(C)C)N(C#N)CCC(N)=O | CTSB | enzyme activity, inhibitor | – | Ki | 75 nM |
| CCc1cccc(C)c1C[C@H](NC(=O)[C@@H](CCCNC(=N)N)NC(=O)[C@@H](N)Cc1c(C)cc(O)cc1C)C(=O)N[C@@H](CCCCN)C(N)=O | Oprd1 | ligand displacement, radioligand | cell membranes | Ki | 50 nM |
| CC[C@H](NC(=O)OCc1ccccc1)C(=O)N[C@H](C(=O)N[C@@H](CC(C)C)C(=O)N(C)N(C#N)CCC(N)=O)C(C)(C)C | CTSB | enzyme activity, inhibitor | – | Ki | 28.8 nM |
| c1cncc(C2C3CCN2CC3)c1 (stereo not drawn) | Neuronal acetylcholine receptor subunit alpha-4/beta-2 (Mus musculus, UniProt O70174+Q9ERK7) | ligand displacement, radioligand | cell membranes | Ki | 7.42 nM |
